Experimental data from the M2OR odorant receptor database.

Assays:
Conditions in all cases: stereoisomer not certain
[1] = molecular target: UniProt Q9WVD9
How it was run: (§1)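 Transient luciferase assays in mammalian cell lines were common, though methods varied by source. The values come from published papers and their supplementary material, with extra details from the original authors when needed. Responsive refers to a measured signal the original authors judged statistically different from baseline, and non-responsive (inactive) to the remainder.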

[2] = molecular target: T1, UniProt Q9WVN5
T1 sequence (whole entry): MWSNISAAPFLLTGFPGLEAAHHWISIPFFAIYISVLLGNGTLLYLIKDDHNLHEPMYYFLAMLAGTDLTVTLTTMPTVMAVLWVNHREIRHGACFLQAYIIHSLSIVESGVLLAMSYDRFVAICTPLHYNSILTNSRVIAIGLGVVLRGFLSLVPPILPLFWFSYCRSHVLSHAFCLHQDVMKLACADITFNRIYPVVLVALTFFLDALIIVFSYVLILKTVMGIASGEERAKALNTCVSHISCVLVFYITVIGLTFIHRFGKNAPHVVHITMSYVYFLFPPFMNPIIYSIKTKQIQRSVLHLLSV
How it was run: as §1

[3] = molecular target: UniProt Q9WVD7
How it was run: as §1
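Also: active if original authors judged signal statistically different from baseline.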

Chain of UniProt Q9WVD9 (Q9WVD9 as listed by the source): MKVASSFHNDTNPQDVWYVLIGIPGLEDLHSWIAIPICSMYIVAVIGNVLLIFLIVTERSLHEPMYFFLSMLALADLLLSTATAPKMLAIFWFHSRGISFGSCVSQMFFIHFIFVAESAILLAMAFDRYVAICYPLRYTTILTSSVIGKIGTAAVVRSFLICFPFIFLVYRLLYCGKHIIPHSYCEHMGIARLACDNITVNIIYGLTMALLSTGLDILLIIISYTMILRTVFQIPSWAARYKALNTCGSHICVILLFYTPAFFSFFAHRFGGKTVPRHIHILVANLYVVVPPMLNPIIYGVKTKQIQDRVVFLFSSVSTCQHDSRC
Chain of UniProt Q9WVD7 (Q9WVD7 as listed by the source): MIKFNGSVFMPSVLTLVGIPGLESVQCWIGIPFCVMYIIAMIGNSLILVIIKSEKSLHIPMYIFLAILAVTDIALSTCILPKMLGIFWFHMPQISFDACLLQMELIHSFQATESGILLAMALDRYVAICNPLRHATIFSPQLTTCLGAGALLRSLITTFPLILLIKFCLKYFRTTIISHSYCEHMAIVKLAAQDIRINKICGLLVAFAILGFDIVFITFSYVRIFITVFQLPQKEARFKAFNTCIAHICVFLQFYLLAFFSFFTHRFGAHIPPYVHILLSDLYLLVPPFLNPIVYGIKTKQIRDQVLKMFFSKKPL

Row | Compound | odorant receptor agonist call [1] | odorant receptor agonist call [2] | odorant receptor agonist call [3]
1 | C=CCc1ccccc1 | inactive | inactive | 
2 | O=c1cc(O)c2ccccc2o1 | inactive | inactive | 
3 | C=CCOC(=O)Cc1ccccc1 | inactive | active | 
4 | CCC1CCC(=O)O1 (centres undefined) | inactive | inactive | 
5 | O=C(O)CCCCCCCBr |  |  | active
